ChEMBL document CHEMBL3745673, “Synthesis, antimycobacterial screening and ligand-based molecular docking studies on novel pyrrole derivatives bearing pyrazoline, isoxazole and phenyl thiourea moieties” (Eur J Med Chem, 2016)
≈ marks a conversion by molar mass, not a printed value.

Test system: Mycobacterium tuberculosis
Assay: Antitubercular activity against multi drug resistant Mycobacterium tuberculosis H37Rv after 5 days by microplate alamar blue assay
Type: functional
Settings: 120 h
Method in brief: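 Middlebrook 7H9 broth with compounds serially diluted on the plate over ten concentrations from 0.2 to 100. Sealed plates incubated 5 days at 37°C, then a fresh 1:1 mix of Alamar Blue and 10% Tween 80 was added for a further 24 h. Blue wells were scored as no growth and pink wells as growth.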

SMILES	MIC
COc1ccc(/C=C/C(=O)c2ccc(-n3cccc3)cc2)cc1	12.5 µg/mL (≈ 41.2 µM)
COc1cc(C2CC(c3cccc([N+](=O)[O-])c3)=NN2C(C)=O)cc(OC)c1OC (centres undefined)	12.5 µg/mL (≈ 31.3 µM)
CC(=O)Nc1ccc(O)c(C2CC(c3ccc(Cl)cc3)=NN2C(=O)c2ccncc2)c1 (centres undefined)	3.12 µg/mL (≈ 7.17 µM)
COc1ccc(C2CC(c3ccc(-n4cccc4)cc3)=NN2C(C)=O)cc1OC (centres undefined)	12.5 µg/mL (≈ 32.1 µM)
Clc1ccc(-c2cc(-c3ccc(-n4cccc4)cc3)on2)cc1	50 µg/mL (≈ 156 µM)
Clc1cccc(Cl)c1-c1cc(-c2ccc(-n3cccc3)cc2)on1	100 µg/mL (≈ 282 µM)
Cc1ccc(NC(=S)Nc2ccccc2-n2c(C)ccc2C)cc1	50 µg/mL (≈ 149 µM)
Brc1ccccc1-c1cc(-c2ccc(-n3cccc3)cc2)on1	100 µg/mL (≈ 274 µM)
Clc1cccc(-c2cc(-c3ccc(-n4cccc4)cc3)on2)c1Cl	25 µg/mL (≈ 70.4 µM)
CC(=O)N1N=C(c2ccc(-n3cccc3)cc2)CC1c1ccc(Cl)cc1Cl (centres undefined)	25 µg/mL (≈ 62.8 µM)
O=C(/C=C/c1ccccc1Cl)c1ccc(-n2cccc2)cc1	25 µg/mL (≈ 81.2 µM)
Cc1ccc(C)n1-c1ccccc1NC(=S)Nc1ccc(Cl)c(Cl)c1	6.25 µg/mL (≈ 16 µM)
CC(=O)N1N=C(c2ccc(-n3cccc3)cc2)CC1c1ccc(Cl)cc1 (centres undefined)	25 µg/mL (≈ 68.7 µM)
Brc1cccc(-c2cc(-c3ccc(-n4cccc4)cc3)on2)c1	50 µg/mL (≈ 137 µM)
Fc1ccc(-c2cc(-c3ccc(-n4cccc4)cc3)on2)cc1	12.5 µg/mL (≈ 41.1 µM)
O=C(/C=C/c1ccccc1)c1ccc(-n2cccc2)cc1	50 µg/mL (≈ 183 µM)
O=C(/C=C/c1ccc(Cl)cc1Cl)c1ccc(-n2cccc2)cc1	25 µg/mL (≈ 73.1 µM)
CC(=O)N1N=C(c2ccc(-n3cccc3)cc2)CC1c1ccccc1 (centres undefined)	25 µg/mL (≈ 75.9 µM)
Cc1ccc(C)n1-c1ccccc1NC(=S)Nc1ccccc1Br	50 µg/mL (≈ 125 µM)
Clc1ccc(-c2cc(-c3ccc(-n4cccc4)cc3)on2)c(Cl)c1	50 µg/mL (≈ 141 µM)

SMILES	MIC
Clc1ccccc1-c1cc(-c2ccc(-n3cccc3)cc2)on1	25 µg/mL (≈ 77.9 µM)
CC(C)c1ccc(/C=C/C(=O)c2ccc(-n3cccc3)cc2)cc1	12.5 µg/mL (≈ 39.6 µM)
Cc1ccc(C)n1-c1ccccc1NC(=S)Nc1ccc(F)cc1	1.6 µg/mL (≈ 4.71 µM)
COc1cccc(C2CC(c3ccc(-n4cccc4)cc3)=NN2C(C)=O)c1 (centres undefined)	6.25 µg/mL (≈ 17.4 µM)
CC(=O)N1N=C(c2ccc(-n3cccc3)cc2)CC1c1ccccc1Br (centres undefined)	100 µg/mL (≈ 245 µM)
CC(=O)N1N=C(c2ccc(-n3cccc3)cc2)CC1c1c(Cl)cccc1Cl (centres undefined)	25 µg/mL (≈ 62.8 µM)
O=C(/C=C/c1ccccc1O)c1ccc(-n2cccc2)cc1	25 µg/mL (≈ 86.4 µM)
Cc1ccc(C)n1-c1ccccc1NC(=S)Nc1ccccc1	50 µg/mL (≈ 156 µM)
NC(=S)N1N=C(C/N=N/NC(=O)c2cccnc2)CC1c1ccccc1 (centres undefined)	1.25 µg/mL (≈ 3.4 µM)
O=C(/C=C/c1cccc(Cl)c1Cl)c1ccc(-n2cccc2)cc1	25 µg/mL (≈ 73.1 µM)
c1coc(-c2cc(-c3ccc(-n4cccc4)cc3)on2)c1	25 µg/mL (≈ 90.5 µM)
CC(=O)N1N=C(c2ccc(-n3cccc3)cc2)CC1c1ccco1 (centres undefined)	25 µg/mL (≈ 78.3 µM)
O=C(/C=C/c1cccc(Oc2ccccc2)c1)c1ccc(-n2cccc2)cc1	25 µg/mL (≈ 68.4 µM)
Cc1ccc(C)n1-c1ccccc1NC(=S)Nc1ccc(Cl)cc1	50 µg/mL (≈ 140 µM)
CC(=O)N1N=C(c2ccc(-n3cccc3)cc2)CC1c1ccccc1Cl (centres undefined)	25 µg/mL (≈ 68.7 µM)
COc1ccc(-c2cc(-c3ccc(-n4cccc4)cc3)on2)cc1OC	12.5 µg/mL (≈ 36.1 µM)
c1ccc(-c2cc(-c3ccc(-n4cccc4)cc3)on2)cc1	100 µg/mL (≈ 349 µM)
Cc1ccc(-c2cc(-c3ccc(-n4cccc4)cc3)on2)cc1	12.5 µg/mL (≈ 41.6 µM)
COc1ccc(C2CC(c3ccc(-n4cccc4)cc3)=NN2C(C)=O)c(OC)c1 (centres undefined)	6.25 µg/mL (≈ 16 µM)
Cc1ccc(C)n1-c1ccccc1NC(=S)Nc1ccc([N+](=O)[O-])cc1	50 µg/mL (≈ 136 µM)

SMILES	MIC
O=C(/C=C/c1c(Cl)cccc1Cl)c1ccc(-n2cccc2)cc1	25 µg/mL (≈ 73.1 µM)
O=C(/C=C/c1cccc(Br)c1)c1ccc(-n2cccc2)cc1	100 µg/mL (≈ 284 µM)
CC(=O)N1N=C(c2ccc(-n3cccc3)cc2)CC1c1cccc(Cl)c1Cl (centres undefined)	25 µg/mL (≈ 62.8 µM)
O=C(/C=C/c1ccccc1Br)c1ccc(-n2cccc2)cc1	50 µg/mL (≈ 142 µM)
CC(=O)N1N=C(c2ccc(-n3cccc3)cc2)CC1c1ccc(F)cc1 (centres undefined)	12.5 µg/mL (≈ 36 µM)
O=C(/C=C/c1ccco1)c1ccc(-n2cccc2)cc1	50 µg/mL (≈ 190 µM)
COc1cccc(/C=C/C(=O)c2ccc(-n3cccc3)cc2)c1	25 µg/mL (≈ 82.4 µM)
Cc1ccc(C)n1-c1ccccc1NC(=S)Nc1cccc(Cl)c1	50 µg/mL (≈ 140 µM)
O=C(/C=C/c1ccc(F)cc1)c1ccc(-n2cccc2)cc1	12.5 µg/mL (≈ 42.9 µM)
CC(=O)N1N=C(c2ccc(-n3cccc3)cc2)CC1c1cccc(Br)c1 (centres undefined)	50 µg/mL (≈ 122 µM)
CC(=O)N1N=C(c2ccc(-n3cccc3)cc2)CC1c1ccc(C)cc1 (centres undefined)	6.25 µg/mL (≈ 18.2 µM)
Cc1ccc(C)n1-c1ccccc1NC(=S)Nc1cccc(Br)c1	50 µg/mL (≈ 125 µM)
c1ccc(Oc2cccc(-c3cc(-c4ccc(-n5cccc5)cc4)on3)c2)cc1	12.5 µg/mL (≈ 33 µM)
COc1ccc(/C=C/C(=O)c2ccc(-n3cccc3)cc2)cc1OC	25 µg/mL (≈ 75 µM)
CC(=O)N1N=C(c2ccc(-n3cccc3)cc2)CC1c1cccc(Oc2ccccc2)c1 (centres undefined)	12.5 µg/mL (≈ 29.7 µM)
COc1ccccc1NC(=S)N1N=C(c2ccc(O)c(C)c2)CC1c1c(Cl)cccc1Cl (centres undefined)	1.66 µg/mL (≈ 3.41 µM)
O=C(/C=C/c1ccc(Cl)cc1)c1ccc(-n2cccc2)cc1	50 µg/mL (≈ 162 µM)
CC[C@@H](CO)NCCN[C@@H](CC)CO [ETHAMBUTOL]	0.5 µg/mL (≈ 2.45 µM)
CO[C@H]1/C=C/O[C@@]2(C)Oc3c(C)c(O)c4c(O)c(c(/C=N/N5CCN(C)CC5)c(O)c4c3C2=O)NC(=O)/C(C)=C\C=C\[C@H](C)[C@H](O)[C@@H](C)[C@@H](O)[C@@H](C)[C@H](OC(C)=O)[C@@H]1C [RIFAMPIN]	0.4 µg/mL (≈ 0.486 µM)
